M5 ag – human M5 muscarinic receptor agonists, primary screen, CHO-K1 cells, Fluo-8 calcium fluorescence | Muscarinic acetylcholine receptor M5 (Homo sapiens), P08912 | CHO-K1 hM5 cells; 0% DMSO wells, 100% maximal acetylcholine response | activation, % at 3 µM | 360,000 tested, 0.19% active | AID 624037, 2012;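 active means activation above the run's mean over test compounds plus 3 SD, cut at about 23% in these data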;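 further: signal is peak over basal fluorescence ratio across the kinetic read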
M4 ag – human M4 muscarinic receptor agonists, primary screen, CHO-K1 cells, Fluo-8 calcium fluorescence | 360,000 tested, 0.14% active | CHO-K1 hM4/Gqi5; vehicle 0%, full acetylcholine response 100% | activation, % at 3 µM | Muscarinic acetylcholine receptor M4 (Homo sapiens), P08173;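 active means activation above the run mean over all test wells plus 3 SD, cut at about 32% in these data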;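 further: peak over basal fluorescence ratio per well then scaled between controls; 0% = DMSO wells and 100% = acetylcholine at EC100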
Target sequence (P08173 whole entry, looked up): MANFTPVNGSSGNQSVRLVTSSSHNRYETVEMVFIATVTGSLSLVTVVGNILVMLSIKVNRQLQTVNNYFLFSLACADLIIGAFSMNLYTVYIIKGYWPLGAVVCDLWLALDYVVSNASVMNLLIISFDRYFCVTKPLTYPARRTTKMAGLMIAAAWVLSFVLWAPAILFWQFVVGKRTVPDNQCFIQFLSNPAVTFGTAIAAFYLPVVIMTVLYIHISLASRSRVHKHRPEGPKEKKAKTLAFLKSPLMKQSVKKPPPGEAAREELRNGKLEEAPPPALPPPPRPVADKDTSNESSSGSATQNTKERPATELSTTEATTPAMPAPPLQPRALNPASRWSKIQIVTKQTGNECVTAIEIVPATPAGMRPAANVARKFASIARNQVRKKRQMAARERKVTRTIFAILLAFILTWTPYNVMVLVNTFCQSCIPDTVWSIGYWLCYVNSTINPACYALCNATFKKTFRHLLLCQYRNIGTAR
M4 antag – human M4 muscarinic receptor antagonists, primary screen, CHO cells, Fluo-8 calcium fluorescence | Muscarinic acetylcholine receptor M4 (Homo sapiens), P08173 | 360,000 tested, 0.73% active | inhibition, % at 3 µM | CHO-hM4 cells, ACh EC80;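 active means inhibition above its plate's cutoff, the mean inhibition of sample wells plus 3 SD, cut at about 27% in these data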;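 further: 0% = acetylcholine EC80 with DMSO and 100% = DMSO without agonist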
CHRM4 PAM – human M4 muscarinic receptor positive allosteric modulators, primary screen, CHO-K1 cells, Fluo-8 calcium fluorescence. CHO-K1 hM4/Gqi5, ACh EC20; 0% = ACh EC20, 100% = maximal ACh. AID 624126, 2012. Muscarinic acetylcholine receptor M4 (Homo sapiens), P08173. 360,000 tested, 0.4% active. activation, % at 3 µM;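 active means activation above its plate's cutoff, the mean activation of sample wells plus 3 SD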
M5 PAM – human M5 muscarinic receptor positive allosteric modulators, primary screen, CHO-K1 cells, Fluo-8 calcium fluorescence; Muscarinic acetylcholine receptor M5 (Homo sapiens), P08912; CHO-K1 hM5, ACh EC20 PAM; 0% = ACh EC20, 100% = ACh EC100; activation, % at 3 µM; 360,000 tested, 0.3% active; AID 624038, 2012;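 active means activation above the run cutoff, the mean activation of all test compounds plus 3 SD, cut at about 18% in these data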
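Test system: CHO-K1 hM5 cells / Doses: single-point, 3 µM nominal / Times: Post-acetylcholine fluorescence recording 140 s / Technique: Fluo-8 calcium fluorescence / Measure: Max/basal fluorescence ratio as % of EC20–EC100 ACh window / Benchmarks: low control EC20 acetylcholine (0%), high control EC100 acetylcholine (100%) / Replicates: one well per compound, no replicates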
M5 antag – human M5 muscarinic receptor antagonists, primary screen, CHO cells, Fluo-8 calcium fluorescence. Muscarinic acetylcholine receptor M5 (Homo sapiens), P08912. CHO-hM5 cells, ACh EC80. inhibition, % at 3 µM. 360,000 tested, 0.59% active. AID 624040, 2012;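 active means inhibition above a per-plate cutoff, the mean of that plate's test compounds plus 3 SD, cut at about 27% in these data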;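 further: 0% = acetylcholine EC80 with DMSO and 100% = DMSO without agonist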
An asterisk follows results filed as active. Compounds with a hit are over-represented: about 1.9% of the library has one in this group of screens.

SMILES	M5 ag	M4 ag	M4 antag	CHRM4 PAM	M5 PAM	M5 antag
Cc1ccc(C)c(N2CCN(CCCNC(=O)Cn3cc4c(n3)CCCCC4)CC2)c1	-1	-3	100*	-19	-10	4
COc1ccc(C2=NOC(Cn3nc(C(=O)NCC4CC4)cc3-c3ccccc3)C2)cc1 (stereo not drawn)	-4	23	29*	-4	-37	26
O=C(CCCOC(=O)c1ccc(O)cc1O)c1ccccc1	0	9	4	-4	-17	20
O=C(O)c1cccc(NC(=O)c2ccccc2)c1	-2	0	14	-3	-2	3
Cc1ccccc1NC1=NC(=S)N(CC(N)=O)C12CCOC(C)(C)C2 (stereo not drawn)	1	1	0	0	11	-6
O=C(C[n+]1ccccc1)N1c2ccccc2Sc2ccccc21	-10	1	99*	-27	-18	98*
O=C(Nc1ccccc1C(F)(F)F)C(O)(c1ccccc1)C1CCCCC1 (stereo not drawn)	-3	1	-7	10	4	10
CC1CCCCN1C/C=C/c1ccccc1[N+](=O)[O-] (stereo not drawn)	-12	2	34*	-27	-21	11
O=C(O)c1ccc(N2C(=O)CSC2=S)cc1	0	7	-12	-4	-4	13
O=C(c1ccccc1)N1N=C(c2ccc(F)cc2)CC1(O)C(F)(F)F (stereo not drawn)	-5	-1	1	-1	-1	2
COc1ccc(C(=O)COc2ccc3ccc(=O)oc3c2)cc1	4	1	-2	-4	2	-13
COC(=O)c1ccc2nc(-c3ccc(F)cc3)c(Cc3cccc(F)c3)n2c1	-5	4	6	-10	-24	36*
CC(C)CN(C(=O)COC(=O)CCCc1c[nH]c2ccccc12)c1c(N)n(Cc2ccccc2)c(=O)[nH]c1=O	-2	1	7	-2	-6	29*
CCN1CCN(C(=S)Nc2ccc3nc4n(c(=O)c3c2)CCCCC4)CC1	-1	7	-9	27*	4	1
COc1cccc(N2CC(C(=O)Nc3nnc(SCCC4OCCO4)s3)CC2=O)c1 (stereo not drawn)	-4	2	-1	-1	-9	31*
Nc1ccc2nc(CCc3ccccc3)[nH]c2c1	-2	6	-6	3	-6	5
COc1cc(NC(=O)CS(=O)(=O)c2ccccc2)cc(OC)c1OC	3	1	0	-1	0	2
CCCCn1c(=O)[nH]c2nc3cc(N)ccc3nc2c1=O	22	57*	22	-24	-11	16
O=C(O)c1ccc(O)cc1O	3	2	8	8	-1	4
CC(=O)c1ccc2c(c1)N(CCCN(C)C)c1ccccc1S2	-1	2	34*	-17	-18	70*
CC(=O)NCC(=O)OCC(=O)c1ccccc1	2	6	0	-1	0	-4
COc1ccc(CN(C(=O)CSc2nnc(-c3c[nH]c4ccccc34)o2)c2ccc(F)cc2)cc1OC	5	19	41*	-12	-26	21
CC(=O)c1ccc(N2CCC(c3cc(-c4ccc(Cl)cc4Cl)n[nH]3)CC2)c([N+](=O)[O-])c1	-1	6	34*	-16	-10	16
CC(C)(C)N1C(=O)[C@H]2[C@@H](c3ccc(Br)cc3)N3C(=O)N(c4ccc(Br)cc4)C(=O)[C@@]3(Cc3ccccc3)[C@H]2C1=O	4	2	-10	12	2	0

Screening results deposited in PubChem BioAssay by The Scripps Research Institute Molecular Screening Center.
